According to ChEMBL document CHEMBL1671683, “Activity of linezolid in an in vitro pharmacokinetic-pharmacodynamic model using different dosages and Staphylococcus aureus and Enterococcus faecalis strains with and without a hypermutator phenotype” (Antimicrob Agents Chemother, 2010):

What was measured:
[1] = system: Enterococcus faecalis; test: AUBC (0 to 24 hrs) in Enterococcus faecalis Ef1497 in two-compartment pharmacokinetic/pharmacodynamic model at 800 mg, bid administered as 0.5 hr infusion for 2 days; format: functional
Outline: (§1)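 Hollow-fibre two-compartment model in cation-adjusted, protein-free MH broth at 37°C. Human total-plasma linezolid profile simulated as 0.5-h infusion every 12 h for 48 h. Concentrated 18-h culture injected into the peripheral compartment 3 h before first sample, giving about 10^8 (E. faecalis) or 10^9 (S. aureus) CFU/ml. Viable counts by dilution plating over 0–24 h. Area indices calculated versus growth control curve. Duplicate runs.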

[2] = system: Enterococcus faecalis; test: Bactericidal activity against 0.5 hrs peripheral compartment culture samples of Enterococcus faecalis Ef1497 in two-compartment pharmacokinetic/pharmacodynamic model assessed as effect on bacterial count at 600 mg, bid administered as 0.5 hr infusion; format: functional
Outline: (§2)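 Two-compartment hollow-fibre model in cation-adjusted, protein-free MH broth, 37°C. Linezolid given as simulated 0.5-h infusion twice daily. Inoculum grown 18 h, concentrated 50-fold and placed in the peripheral compartment 3 h before t0. Peripheral samples at set times counted by dilution plating. First 10-fold dilution not plated, limiting detection to 2–3 log10 CFU/ml. Δlog CFU/ml taken from t0 count. Duplicates.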

[3] = system: Staphylococcus aureus; test: Bactericidal activity against 14 hrs peripheral compartment culture samples of Staphylococcus aureus RN4220 MutS2 in two-compartment pharmacokinetic/pharmacodynamic model assessed as effect on bacterial count at 600 mg, bid administered as 0.5 hr infusion; format: functional
Outline: (§3)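 An 18-h culture concentrated 50-fold was injected into the peripheral compartment 3 h pre-sampling (~10^8 CFU/ml E. faecalis, 10^9 S. aureus). Counts came from dilution plating (detection limit 2–3 log10 CFU/ml), expressed as Δlog CFU/ml from treatment start. Run in duplicate.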

[4] = Volume of distribution at steady state in two-compartment pharmacokinetic/pharmacodynamic model at 400 mg, bid administered as 0.5 hrs infusion; format: ADME, organism-based; settings: iv, read-out: Vdss
[5] = Mean residence time in two-compartment pharmacokinetic/pharmacodynamic model at 600 mg, bid administered as 0.5 hr infusion over 24 hrs; format: ADME, organism-based; settings: in vivo, iv
[6] = system: Enterococcus faecalis; test: ABBC (0 to 24 hrs) in Enterococcus faecalis ATCC 29212 in two-compartment pharmacokinetic/pharmacodynamic model at 200 mg, bid administered as 0.5 hr infusion for 2 days; format: functional; outline: as §1
[7] = Volume of distribution at steady state in two-compartment pharmacokinetic/pharmacodynamic model at 800 mg, bid administered as 0.5 hr infusion over 24 hrs; format: ADME, organism-based; settings: iv, read-out: Vdss
[8] = system: Enterococcus faecalis; test: Bactericidal activity against 12.5 hrs peripheral compartment culture samples of Enterococcus faecalis ATCC 29212 in two-compartment pharmacokinetic/pharmacodynamic model assessed as effect on bacterial count at 600 mg, bid administered as 0.5 hr infusion; format: functional; outline: as §3
[9] = system: Enterococcus faecalis; test: ABBC (0 to 24 hrs) in Enterococcus faecalis Ef1497 MutM3 in two-compartment pharmacokinetic/pharmacodynamic model at 200 mg, bid administered as 0.5 hr infusion for 2 days; format: functional; outline: as §1
[10] = system: Enterococcus faecalis; test: Bactericidal activity against 2 hrs peripheral compartment culture samples of Enterococcus faecalis Ef1497 in two-compartment pharmacokinetic/pharmacodynamic model assessed as effect on bacterial count at 800 mg, bid administered as 0.5 hr infusion; format: functional; outline: as §3
[11] = system: Enterococcus faecalis; test: Bactericidal activity against 14 hrs peripheral compartment culture samples of Enterococcus faecalis Ef1497 in two-compartment pharmacokinetic/pharmacodynamic model assessed as effect on bacterial count at 800 mg, bid administered as 0.5 hr infusion; format: functional; outline: as §3
[12] = Apparent volume of distribution in two-compartment pharmacokinetic/pharmacodynamic model at 800 mg, bid administered as 0.5 hr infusion over 24 hrs; format: ADME, organism-based; settings: in vivo, iv
[13] = system: Enterococcus faecalis; test: Bactericidal activity against 0.5 hrs peripheral compartment culture samples of Enterococcus faecalis Ef1497 MutM3 in two-compartment pharmacokinetic/pharmacodynamic model assessed as effect on bacterial count at 200 mg, bid administered as 0.5 hr infusion; format: functional; outline: as §2
[14] = system: Enterococcus faecalis; test: Bactericidal activity against 1 hr peripheral compartment culture samples of Enterococcus faecalis Ef1497 in two-compartment pharmacokinetic/pharmacodynamic model assessed as effect on bacterial count at 800 mg, bid administered as 0.5 hr infusion; format: functional; outline: as §2
[15] = Apparent volume of distribution in two-compartment pharmacokinetic/pharmacodynamic model at 400 mg, bid administered as 0.5 hrs infusion; format: ADME, organism-based; settings: iv
[16] = system: Enterococcus faecalis; test: Bactericidal activity against 2 hrs peripheral compartment culture samples of Enterococcus faecalis Ef1497 MutM3 in two-compartment pharmacokinetic/pharmacodynamic model assessed as effect on bacterial count at 600 mg, bid administered as 0.5 hr infusion; format: functional; outline: as §3
[17] = system: Enterococcus faecalis; test: Bactericidal activity against 12 hrs peripheral compartment culture samples of Enterococcus faecalis Ef1497 MutM3 in two-compartment pharmacokinetic/pharmacodynamic model assessed as effect on bacterial count at 200 mg, bid administered as 0.5 hr infusion; format: functional; outline: as §2
[18] = in vivo; settings: iv, 800 mg
[19] = Residual concentration at the end of the administration interval in two-compartment pharmacokinetic/pharmacodynamic model at 200 mg, bid administered as 0.5 hr infusion over 24 hrs; format: ADME; settings: in vivo, iv
[20] = AUC in two-compartment pharmacokinetic/pharmacodynamic model at 200 mg, bid administered as 0.5 hrs infusion; format: ADME; settings: iv
[21] = Mean residence time in two-compartment pharmacokinetic/pharmacodynamic model at 200 mg, bid administered as 0.5 hrs infusion; format: ADME, organism-based; settings: iv
[22] = system: Enterococcus faecalis; test: Bactericidal activity against 24 hrs peripheral compartment culture samples of Enterococcus faecalis Ef1497 MutM3 in two-compartment pharmacokinetic/pharmacodynamic model assessed as effect on bacterial count at 600 mg, bid administered as 0.5 hr infusion; format: functional; outline: as §3
[23] = system: Enterococcus faecalis; test: Bactericidal activity against 48 hrs peripheral compartment culture samples of Enterococcus faecalis Ef1497 in two-compartment pharmacokinetic/pharmacodynamic model assessed as effect on bacterial count at 800 mg, bid administered as 0.5 hr infusion; format: functional; outline: as §3
[24] = Residual concentration at the end of the administration interval in two-compartment pharmacokinetic/pharmacodynamic model at 800 mg, bid administered as 0.5 hr infusion over 24 hrs; format: ADME; settings: in vivo, iv
[25] = system: Staphylococcus aureus; test: Bactericidal activity against 12.5 hrs peripheral compartment culture samples of Staphylococcus aureus RN4220 MutS2 in two-compartment pharmacokinetic/pharmacodynamic model assessed as effect on bacterial count at 600 mg, bid administered as 0.5 hr infusion; format: functional; outline: as §3
[26] = system: Enterococcus faecalis; test: Bactericidal activity against 24 hrs peripheral compartment culture samples of Enterococcus faecalis ATCC 29212 in two-compartment pharmacokinetic/pharmacodynamic model assessed as effect on bacterial count at 200 mg, bid administered as 0.5 hr infusion; format: functional; outline: as §3
[27] = system: Enterococcus faecalis; test: AUBC (0 to 24 hrs) in Enterococcus faecalis Ef1497 MutM3 in two-compartment pharmacokinetic/pharmacodynamic model at 600 mg, bid administered as 0.5 hr infusion for 2 days; format: functional; outline: as §1
[28] = system: Staphylococcus aureus; test: Bactericidal activity against 24 hrs peripheral compartment culture samples of Staphylococcus aureus RN4220 in two-compartment pharmacokinetic/pharmacodynamic model assessed as effect on bacterial count at 600 mg, bid administered as 0.5 hr infusion; format: functional; outline: as §3

For CC(=O)NC[C@H]1CN(c2ccc(N3CCOCC3)c(F)c2)C(=O)O1 [LINEZOLID], the AUBC [1] was 210.5 log10CFU/ml.hr, the log10CFU/ml [2] was -0.01 and the log10CFU/ml [3] was -0.58. The Vd [4] was 112 L, the MRT [5] was 8.1 h and the ABBC [6] was 5.11 log10CFU/ml.hr. For the same molecule, the Vd [7] was 89.3 L, the log10CFU/ml [8] was 0.1 and the ABBC [9] was 2.32 log10CFU/ml.hr. It also gave a log10CFU/ml [10] of -0.13, a log10CFU/ml [11] of -0.05 and a Vd [12] of 102 L. The log10CFU/ml [13] was -0.009, the log10CFU/ml [14] was -0.02 and the Vd [15] was 130 L. For the same molecule, the log10CFU/ml [16] was -0.05, the log10CFU/ml [17] was 0.29 and the half-life [18] was 5.2 h. For the same molecule, the Drug uptake [19] was 0.31 µg/mL, the AUC at 0.5 h [20] was 10.1 µg·h/mL and the MRT [21] was 8.65 h. The log10CFU/ml [22] was 0.44, the log10CFU/ml [23] was -1.16 and the Drug uptake [24] was 1.42 µg/mL. It also gave a log10CFU/ml [25] of -0.06, a log10CFU/ml [26] of 0.83 and an AUBC [27] of 217.1 log10CFU/ml.hr. For the same molecule, the log10CFU/ml [28] was -0.17.
